Laboratory results taken from ChEMBL document CHEMBL1126079, “Synthesis, configuration, and calcium modulatory properties of enantiomerically pure 5-oxo-1,4,5,6,7,8-hexahydroquinoline-3-carboxylates” (J Med Chem, 1992).

Legend:
Cavia porcellus [1] = species: Cavia porcellus; assay: Maximum inhibition of KCl-stimulated contraction of aortic strips of guinea pig; type: functional, Aorta
Method in brief: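 Aortic strips were held in carbogen-perfused Tyrode solution at 37 °C under 2 g preload, and isometric contractions were recorded after amplification. Contractions were induced with KCl at 67 mmol/L bath concentration to test for antagonism. Between substances the preparation was washed back to its initial state before KCl was given again.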

Cavia porcellus [2] = species: Cavia porcellus; assay: Intrinsic activity is the inhibition of contraction of guinea pig aorta strips value in comparison with nifedipine.; type: functional
Method in brief: (§1)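 Tissue sat in carbogen-perfused Tyrode solution at 37 °C under a 2 g preload, with isometric recording. KCl (67 mmol/L bath concentration) was added after each substance to test for antagonism, with washing back to the initial state between substances. EC50 and intrinsic activity were derived as in the paper's earlier section 1c.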

Cavia porcellus [3] = species: Cavia porcellus; assay: Effect on KCl-stimulated contraction of aortic strips of guinea pig; type: functional, Aorta; method in brief: as §1
Cavia porcellus [4] = species: Cavia porcellus; assay: (§2) Maximum inhibition of BaCl2-stimulated contraction of ileum of guinea pig; type: functional
Method in brief: (§3)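 Each test substance was given as a single dose to the ileum preparation. BaCl2 contraction was elicited after a 10-min exposure. Between substances the tissue was washed until the initial state returned, then BaCl2 contraction was induced again.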

Cavia porcellus [5] = species: Cavia porcellus; assay: Intrinsic activity is the inhibition of contraction of guinea pig ileum value in comparison with nifedipine.; type: functional; method in brief: as §3
Cavia porcellus [6] = species: Cavia porcellus; assay: Effect on BaCl2-stimulated contraction of ileum of guinea pig; type: functional; method in brief: as §3
Cavia porcellus [7] = species: Cavia porcellus; assay: Intrinsic activity value in comparison with nifedipine.; type: functional
Cavia porcellus [8] = species: Cavia porcellus; assay: as §2; type: functional; remark: listed apart in the source
Method in brief: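 Guinea-pig ileum, single-dose technique: each test substance was added and left for 10 min before BaCl2 contractions were induced. Between substances the preparation was washed until the initial state returned, then BaCl2 contraction was induced again.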

Row | SMILES | EC50 (Cavia porcellus [3]) [M l-1] | EC50 (Cavia porcellus [6]) | Max effect (Cavia porcellus [1]) [%] | IA (Cavia porcellus [2]) | Max effect (Cavia porcellus [4]) [%] | IA (Cavia porcellus [5]) | Inhibition (Cavia porcellus [1]) [%] | IA (Cavia porcellus [7]) | Inhibition (Cavia porcellus [8]) [%]
1 | CO/C(O)=C1\C(C)=NC2=C(C(=O)CCC2)C1c1ccc2c(c1)OCO2 (racemic) | 2e-06 | 5e-05 M l-1 | 73 | 1 | 76 | 0.8 |  |  | 
2 | COC(=O)C1=C(C)NC2=C(C(=O)CCC2)[C@@H]1c1ccc2c(c1)OCO2 (stereo in doubt; 9a) |  | 25 µM | 38 | 0.54 | 42 | 0.44 |  |  | 
3 | COC(=O)C1=C(C)NC2=C(C(=O)CCC2)[C@@H]1c1ccc2c(c1)OCO2 (stereo in doubt; 9b) |  | 22 µM | 84 | 1.2 | 89 | 0.94 |  |  | 
4 | COC(=O)C1=C(C)NC(C)=C(C(=O)OC)C1c1ccccc1[N+](=O)[O-] [NIFEDIPINE] | 8.9e-09 | 2e-08 M l-1 |  |  |  |  | 70 | 1 | 95

Second part, led by results:

Row | EC50 (Cavia porcellus [3]) [M l-1] | EC50 (Cavia porcellus [6]) | SMILES | Max effect (Cavia porcellus [1]) [%] | IA (Cavia porcellus [2]) | Max effect (Cavia porcellus [4]) [%] | IA (Cavia porcellus [5]) | Inhibition (Cavia porcellus [1]) [%] | IA (Cavia porcellus [7]) | Inhibition (Cavia porcellus [8]) [%]
5 | 7.1e-06 |  | CO[C@H](COC(=O)C1=C(C)NC2=C(C(=O)CCC2)[C@@H]1c1ccc2c(c1)OCO2)c1ccccc1 | 70 | 1 |  |  |  |  | 
6 | 4e-05 |  | CO[C@@H](COC(=O)C1=C(C)NC2=C(C(=O)CCC2)[C@H]1c1ccc2c(c1)OCO2)c1ccccc1 | 42 | 0.6 |  |  |  |  | 
